Data: ChEMBL document CHEMBL1671655, “Anidulafungin is fungicidal and exerts a variety of postantifungal effects against Candida albicans, C. glabrata, C. parapsilosis, and C. krusei isolates” (2009)
≈ marks a conversion by molar mass, not a printed value. Calls of active or inactive are those of the source. The calls are words filed in the database; no cut-off is given here. Starred links: 1 amine or outer side, 2 acyl side, 3 side chain; linkers in the order of their positions; H or OH if unused. Positions of bridges follow the written chain, without caps; N, C: chain ends. Non-standard residues stand in square brackets, D forms with d. Residues, ends and D or L forms follow the SMILES beside them. *: point of attachment. pTerphenylCO(4''-OnC5H11) = CCCCCOc1ccc(-c2ccc(-c3ccc(C(=O)*)cc3)cc2)cc1; Orn(4R-OH,5R-OH) = O=C([C@H](C[C@@H](O)[C@@H](O)N[*:3])N[*:1])[*:2]; hTyr(3S-OH,4S-OH) = N[C@H](C(=O)O)[C@H](O)[C@@H](O)c1ccc(O)cc1; Pro(3S-OH,4S-Me) = C[C@H]1CN[C@H](C(=O)O)[C@H]1O; Hyp = O=C(O)[C@@H]1C[C@@H](O)CN1

Assays:
Pichia kudriavzevii [1] = assay: Fungicidal activity against Candida krusei isolate ATCC 6258 assessed as log reduction in bacterial count at MIC after 48 hrs by time-kill analysis; assay type: functional; conditions: isolate ATCC 6258, 48 h
How it was run: (§1)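 Isolates subcultured twice on SDA, suspended to 0.5 McFarland, giving ~1 x 10^5 to 5 x 10^5 CFU/ml in MOPS-buffered RPMI 1640 (pH 7.0) with or without drug at multiples of MIC (MIC by CLSI M27-A3). Tubes shaken at 35°C with continuous drug. Sampled at 0–48 h, diluted 10-fold and plated on SDA; CFU counted after 48 h at 35°C. Run twice per isolate; means.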

Candida albicans [2] = assay: Antifungal activity against Candida albicans ATCC 90028 by CLSI M27-A3 broth microdilution method; assay type: functional
How it was run: (§2)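 CLSI M27-A3 broth microdilution in RPMI 1640 buffered to pH 7.0 with MOPS. Starting inoculum 0.5 x 10^3 to 2.5 x 10^3 cells/ml, incubated at 35°C. MIC read as the lowest concentration giving >50% growth reduction versus control. Each isolate tested on at least three occasions.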

Candida parapsilosis [3] = assay: Fungicidal activity against Candida parapsilosis isolate A assessed as log reduction in bacterial count at MIC after drug exposure for 1 hr followed by washout measured after 48 hrs in the absence of drug by PAFE study; assay type: functional; conditions: Lodderomyces parapsilosis
How it was run: (§3)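 Inoculum about 1 x 10^5 to 5 x 10^5 CFU/ml in RPMI 1640 (MOPS, pH 7.0) with drug, shaken at 35°C for 1 h. Cells were then washed and centrifuged at 1,400 x g for 10 min (3 cycles) and resuspended in warm drug-free RPMI. Samples plated on SDA at 0, 2, 4, 8, 12, 24 and 48 h; CFU counted after 48 h at 35°C. Run twice per isolate; means.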

Nakaseomyces glabratus [4] = assay: Fungicidal activity against Candida glabrata isolate 3 assessed as log reduction in bacterial count at 16 times MIC after 48 hrs by time-kill analysis; assay type: functional; conditions: isolate 3, 48 h; how it was run: as §1
Nakaseomyces glabratus [5] = assay: Antifungal activity against Candida glabrata assessed as time period for bacterial regrowth inhibition after 1 hr drug exposure; assay type: functional
Candida parapsilosis [6] = assay: Antifungal activity against Candida parapsilosis isolate A assessed as time period for bacterial growth inhibition at 16 times MIC after 1 hr drug exposure; assay type: functional
How it was run: (§4)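 Inoculum of about 1 x 10^5 to 5 x 10^5 CFU/ml in MOPS-buffered RPMI (pH 7.0), shaken at 35°C and exposed to drug for 1 h. Cells then washed and centrifuged three times and resuspended in drug-free warm RPMI. Samples plated on SDA at 0, 2, 4, 8, 12, 24 and 48 h, with CFU counted after 48 h at 35°C. Run twice per isolate; values are means.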

Pichia kudriavzevii [7] = assay: Increase in susceptibility to calcofluor white in Candida krusei isolate ATCC 6258 assessed as cell wall damage at 16 times MIC after 1 hr relative to control; assay type: functional, organism-based
How it was run: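 Cells recovered 8 h after a 1-h drug exposure were grown to exponential phase in YPD with 1% glucose and adjusted to OD599 0.1. Undiluted and 10-fold serially diluted cultures were spotted onto YPD plates containing calcofluor white, then incubated at 30°C for 72 h. Growth compared with no-drug control cells; triplicate.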

Candida albicans [8] = assay: Antifungal activity against Candida albicans isolate S by CLSI M27-A3 broth microdilution method; assay type: functional; how it was run: as §2
Candida parapsilosis [9] = assay: Antifungal activity against Candida parapsilosis isolate 1 assessed as time period for bacterial growth inhibition at 16 times MIC after 1 hr drug exposure; assay type: functional; how it was run: as §4
Pichia kudriavzevii [10] = assay: Antifungal activity against Candida krusei assessed as time period for bacterial regrowth inhibition after 1 hr drug exposure; assay type: functional
Pichia kudriavzevii [11] = assay: Antifungal activity against Candida krusei isolate ATCC 6258 assessed as time period for bacterial growth inhibition at 16 times MIC after 1 hr drug exposure; assay type: functional; how it was run: as §4
Nakaseomyces glabratus [12] = assay: Fungicidal activity against Candida glabrata isolate 2 assessed as log reduction in bacterial count at 16 times MIC after drug exposure for 1 hr followed by washout measured after 48 hrs in the absence of drug by PAFE study; assay type: functional
How it was run: (§5)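 Starting inoculum ~1 x 10^5 to 5 x 10^5 CFU/ml in MOPS-buffered RPMI 1640 (pH 7.0) with drug at multiples of the CLSI M27-A3 MIC. After 1 h at 35°C, cells washed and centrifuged three times at 1,400 x g for 10 min, then resuspended in warm drug-free RPMI. Shaken at 35°C and plated on SDA at 0–48 h; CFU counted after 48 h. Run twice per isolate; means.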

Candida albicans [13] = assay: Antifungal activity against Candida albicans by NCCLS M27A broth microdilution method; assay type: functional
Candida parapsilosis [14] = assay: Increase in susceptibility to calcofluor white in Candida parapsilosis isolate 1 assessed as cell wall damage at MIC after 1 hr relative to control; assay type: functional, organism-based
How it was run: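 Candida given a 1-h anidulafungin pulse in MOPS-buffered RPMI 1640 (pH 7.0) at 35°C, washed three times by centrifugation, and regrown drug-free. Cells collected 8 h later, grown in YPD with 1% glucose to exponential phase, and set to OD599 0.1. Undiluted culture and 10-fold dilutions (4 µl) spotted on YPD plates with calcofluor white, then 30°C for 72 h. Triplicate; compared with no-drug cells.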

Pichia kudriavzevii [15] = assay: Antifungal activity against Candida krusei isolate ATCC 6258 by CLSI M27-A3 broth microdilution method; assay type: functional; how it was run: as §2
Candida albicans [16] = assay: Fungicidal activity against Candida albicans isolate 2 assessed as log reduction in bacterial count at 4 times MIC after 48 hrs by time-kill analysis; assay type: functional; conditions: isolate 2, 48 h; how it was run: as §1
Pichia kudriavzevii [17] = assay: Fungicidal activity against Candida krusei isolate 1 assessed as log reduction in bacterial count at 16 times MIC after 48 hrs by time-kill analysis; assay type: functional; conditions: isolate 1, 48 h; how it was run: as §1
Candida albicans [18] = assay: Fungicidal activity against Candida albicans isolate 2 assessed as log reduction in bacterial count at 4 times MIC after drug exposure for 1 hr followed by washout measured after 48 hrs in the absence of drug by PAFE study; assay type: functional; how it was run: as §5
Candida albicans [19] = assay: Increase in susceptibility to SDS in Candida albicans ATCC 90028 assessed as cell wall damage at 4 times MIC after 1 hr relative to control; assay type: functional, organism-based
How it was run: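 Cells recovered 8 h after a 1-h drug exposure were grown in YPD with 1% glucose to exponential phase and adjusted to OD599 0.1. Undiluted culture and 10-fold serial dilutions were spotted onto YPD plates containing SDS (0.01 to 0.04%), then incubated 72 h at 30°C. Growth compared with unexposed control cells; triplicate.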

Nakaseomyces glabratus [20] = assay: Fungicidal activity against Candida glabrata isolate 1 assessed as log reduction in bacterial count at 16 times MIC after 48 hrs by time-kill analysis; assay type: functional; conditions: isolate 1, 48 h; how it was run: as §1
Candida parapsilosis [21] = assay: Fungicidal activity against Candida parapsilosis isolate S assessed as log reduction in bacterial count at MIC after drug exposure for 1 hr followed by washout measured after 48 hrs in the absence of drug by PAFE study; assay type: functional; conditions: Lodderomyces parapsilosis; how it was run: as §3
Candida parapsilosis [22] = assay: Inhibition of Candida parapsilosis isolate A adherence to human buccal epithelial cells at 4 times MIC after 1 hr by adherence assay relative to control; assay type: functional, Epithelial cell
How it was run: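 Candida collected 8 h after a 1-h 4x MIC pulse and washout were grown on SDA for 24 h at 35°C. Buccal epithelial cells were pooled from three donors and washed in PBS. Cells (1 x 10^5/ml) were mixed 1:1 by volume with Candida (1 x 10^6/ml) and shaken 1 h at 37°C. Mixtures were filtered, washed, and Gram-stained, and Candida were counted per 100 epithelial cells. Run in duplicate on ≥2 occasions; Student's t test against unexposed controls.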

With CCCCCOc1ccc(-c2ccc(-c3ccc(C(=O)N[C@H]4C[C@@H](O)[C@@H](O)NC(=O)[C@@H]5[C@@H](O)[C@@H](C)CN5C(=O)[C@H]([C@@H](C)O)NC(=O)[C@H]([C@H](O)[C@@H](O)c5ccc(O)cc5)NC(=O)[C@@H]5C[C@@H](O)CN5C(=O)[C@H]([C@@H](C)O)NC4=O)cc3)cc2)cc1 [ANIDULAFUNGIN] ({pTerphenylCO(4''-OnC5H11)}-[Orn(4R-OH,5R-OH)]T[Hyp][hTyr(3S-OH,4S-OH)]T[Pro(3S-OH,4S-Me)]; lactam 1-C) the log reduction (Pichia kudriavzevii [1]) was 2.21 log CFU/ml, the MIC (Candida albicans [2]) was 0.03 µg/mL (≈ 0.0263 µM) and the log reduction (Candida parapsilosis [3]) was 1.41. For the same compound, the log reduction (Nakaseomyces glabratus [4]) was 3.89 log CFU/ml, the Time (Nakaseomyces glabratus [5]) was “>=12 hr” and the Time (Candida parapsilosis [6]) was 8 h. For the same compound, the Activity (Pichia kudriavzevii [7]) was “Active”, the MIC (Candida albicans [8]) was 0.008 µg/mL (≈ 0.00702 µM) and the Time (Candida parapsilosis [9]) was 8 h. The Time (Pichia kudriavzevii [10]) was “>=12 hr”, the Time (Pichia kudriavzevii [11]) was 8 h and the log reduction (Nakaseomyces glabratus [12]) was 2.92. The MIC90 (Candida albicans [13]) was 0.06 µg/mL (≈ 0.0526 µM), the Activity (Candida parapsilosis [14]) was “Active” and the MIC (Pichia kudriavzevii [15]) was 0.06 µg/mL (≈ 0.0526 µM). The log reduction (Candida albicans [16]) was 2.33 log CFU/ml, the log reduction (Pichia kudriavzevii [17]) was 3 log CFU/ml and the log reduction (Candida albicans [18]) was 1.24. The Activity (Candida albicans [19]) was “Active”, the log reduction (Nakaseomyces glabratus [20]) was 3.44 log CFU/ml and the log reduction (Candida parapsilosis [21]) was 0.41. For the same compound, the “inhibition (INH)” value (Candida parapsilosis [22]) was 69%.
